These results are taken from PubChem BioAssay.

The viability is a read-out of living cells in per cent, often relative to untreated cells. By inhibition is commonly meant the relative decrease from the control value, in per cent.

Test [1] is described as follows: Her2 expression decrease, cell viability multiplex – SKBR3 breast tumor cells, AlphaScreen, ATP viability, primary screen (AID 461;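 active = Her2 level under about 52% in both replicate screens, with viability over 70% of control, limit read from the data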;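 as to Her2 level: lower value means less Her2 protein in the cells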;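 as to viability: percent of carrier control wells set as 100% viability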). The settings on record: SKBR3 Her2 protein level, 18-24 h, measured here: SKBR3 viability, ATP luminescence, at 10 µM. In general terms: Alpha assays give light when donor and acceptor beads are brought close together.
For test [2], the target named is Receptor tyrosine-protein kinase erbB-2 (Homo sapiens) (UniProt P04626). The test is described as above. The settings on record: 18-24 h, at 10 µM, stronger effect = lower value.
The nature of test [3]: reduced viability of SK-BR-3 breast cancer cells – cell-based, 24 h, human, pilot screen (AID 572;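 active = viability at or below 10% of carrier control in both of two separate runs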;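 also: compound exposure lasted between 18 and 24 h rather than exactly 24 h; 100% = carrier-treated control wells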). The conditions noted are these: SK-BR-3 viability, CellTiter-Glo luminescence, at 10 µM, stronger effect = lower value. (In general: In ATP-based viability assays light output follows the ATP content of the culture.)
Test [4] is described as follows: HUVEC growth inhibition – cell-based, human, primary screen (AID 575;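 active = viability at or below 30% in both replicate assays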;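 also: 100% = median of untreated cell wells with 0.1% DMSO on each plate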). The conditions noted are these: HUVEC proliferation, CellTiter-Glo luminescence, 72 h; at 10 µM; stronger effect = lower value. In outline: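 material = primary HUVEC, no more than 12 passages | input = 1250 cells per well | controls = vehicle and MePR control wells | measured by = CTG luminescence | times = 72 h compound incubation | format = collagen-coated 384-well format | read-out = % viability vs DMSO wells | doses = single 10 µM dose, 0.1% DMSO, from 5x medium stock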

Test [5] is described as follows: H69AR cell proliferation blockers – human, duplicate replicates, primary screen (AID 580;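 active = viability at or under a set limit in both replicates, limit being median viability minus 3 SD, cut at about 48% in these data, passing the limit was not always enough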;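 also: 100% = mean luminescence of untreated wells and 0% = no signal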). The settings on record: H69AR lung tumor cells viability, ATP luminescence, 72 h; at 10 µM; stronger effect = lower value.
Test [6] is described as follows: MRP1 drug-resistance reversers in H69AR cells – cell-based, doxorubicin co-treatment, pilot screen (AID 601;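 active = viability loss from added drug above about 55%, and viability with drug at most 40%, in both replicates, limit read from the data, passing the limit was not always enough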). The conditions noted are these: CellTiter-Glo, 72 h, at 10 µM; for differential viability (reversal): stronger effect = higher value.
Test [7] is described as follows: yeast transport mutant growth inhibition pilot in 384-well plates, post-Golgi transport modulator project (AID 636; in the data active = inhibition above about 31%). The settings on record: absorbance 615 nm, about 18 h, stronger effect = higher value.
Test [8] in a line: growth suppression of yeast trafficking mutant, preliminary HTS, modulators of trafficking downstream of Golgi apparatus project, 1536-format plate, OD 615 nm (AID 637). The conditions noted are these: yeast transport mutant growth, absorbance 615 nm, 18 h; stronger effect = higher value.
[9] abbreviates: H69AR cells + 2 uM doxorubicin, measured here: viability with 2 uM doxorubicin, stronger effect = lower value.
The mark [10] stands for this setting: H69AR cells, compound alone cytotoxicity.

The source made the active and inactive calls. Rule as the data show it, unless noted: active = inhibition above about 30%; inactive = the rest.

Sequence of Receptor tyrosine-protein kinase erbB-2 (Homo sapiens) (P04626 whole entry, looked up): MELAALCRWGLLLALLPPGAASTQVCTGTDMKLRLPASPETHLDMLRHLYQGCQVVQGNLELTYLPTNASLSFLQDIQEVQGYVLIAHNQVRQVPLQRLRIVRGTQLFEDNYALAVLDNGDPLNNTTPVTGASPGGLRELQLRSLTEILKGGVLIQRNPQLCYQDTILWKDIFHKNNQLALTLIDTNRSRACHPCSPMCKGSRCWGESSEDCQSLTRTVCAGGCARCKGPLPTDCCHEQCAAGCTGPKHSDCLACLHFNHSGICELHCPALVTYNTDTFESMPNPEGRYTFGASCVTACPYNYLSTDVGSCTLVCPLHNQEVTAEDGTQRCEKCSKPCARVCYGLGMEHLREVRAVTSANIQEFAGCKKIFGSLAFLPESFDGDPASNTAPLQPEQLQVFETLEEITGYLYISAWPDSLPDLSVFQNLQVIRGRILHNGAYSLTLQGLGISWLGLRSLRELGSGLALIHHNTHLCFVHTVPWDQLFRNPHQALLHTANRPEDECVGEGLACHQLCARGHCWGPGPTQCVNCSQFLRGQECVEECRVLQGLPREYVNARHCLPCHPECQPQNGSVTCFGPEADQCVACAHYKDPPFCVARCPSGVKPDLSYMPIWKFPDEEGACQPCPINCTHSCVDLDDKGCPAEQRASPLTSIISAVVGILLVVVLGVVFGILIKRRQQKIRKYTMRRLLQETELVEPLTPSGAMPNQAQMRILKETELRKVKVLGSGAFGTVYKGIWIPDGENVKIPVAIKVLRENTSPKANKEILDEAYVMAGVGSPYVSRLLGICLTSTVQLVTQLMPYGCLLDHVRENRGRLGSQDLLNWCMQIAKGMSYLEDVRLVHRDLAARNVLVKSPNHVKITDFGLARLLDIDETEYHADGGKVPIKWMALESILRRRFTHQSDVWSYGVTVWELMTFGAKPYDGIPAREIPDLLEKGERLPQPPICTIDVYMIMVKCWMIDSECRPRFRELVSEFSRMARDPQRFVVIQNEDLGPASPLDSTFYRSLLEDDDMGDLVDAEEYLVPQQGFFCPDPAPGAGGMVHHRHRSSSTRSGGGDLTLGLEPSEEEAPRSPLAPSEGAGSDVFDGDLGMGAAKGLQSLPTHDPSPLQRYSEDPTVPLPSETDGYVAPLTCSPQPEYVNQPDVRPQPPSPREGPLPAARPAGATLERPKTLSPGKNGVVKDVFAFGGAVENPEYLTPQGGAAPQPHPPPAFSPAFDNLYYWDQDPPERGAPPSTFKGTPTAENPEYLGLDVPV

Take `COc1ccc(Cc2noc(-c3ccc(C)cc3)n2)cc1`: the viability was 91% in test [1]; 91% (inactive) in test [3]; 90.1% (inactive) in test [4]; 91.2% (inactive) in test [5]; 76.3% in test [6] (setting [9]); 91.2% in test [6] (setting [10]). Also, the Her2 level in test [2] is 131% (inactive). Moreover, in test [6] (H69AR cells + 2 uM doxorubicin), the differential viability (reversal) was 14.9% (inactive). For the same molecule, the inhibition in test [7] is 4.87% (inactive); in test [8], 45.8% (active).

As for `CCOC(=O)c1sc(N2C(=O)C(O)=C(C(=O)c3ccco3)C2c2ccccc2)nc1C` (stereo not given), the viability in test [1] was 101%; in test [3] it was 101% (inactive); in test [4] it was 77.4% (inactive); in test [5], 84.2% (inactive); in test [6] (setting [9]) it was 82.9%; in test [6] (setting [10]) it was 84.2%. Also, the Her2 level in test [2] is 83.5% (inactive). Besides, the differential viability (reversal) in test [6] (H69AR cells + 2 uM doxorubicin) was 1.33% (inactive). Besides, the inhibition in test [7] was -4.93% (inactive); in test [8] it was 0.98% (inactive).

On to `FC(F)(F)c1cc(-c2ccccc2)nc(N2CCCCC2)n1`, for which the viability in test [1] is 101%; in test [3], 101% (inactive); in test [4] it was 101% (inactive); in test [5] it was 98.1% (inactive); in test [6] (setting [9]) it was 101%; in test [6] (setting [10]), 98.1%. For the same molecule, in test [2], the Her2 level is 102% (inactive). The differential viability (reversal) in test [6] (H69AR cells + 2 uM doxorubicin) is -3% (inactive). Moreover, the results for the inhibition in test [7] and in test [8] were -4.53% (inactive) and 5.57% (inactive), respectively.

With `CC(=O)Nc1ccc(S(=O)(=O)N2CCN(C(C)CCc3ccccc3)CC2)cc1` (stereo not given), the viability in test [1] is 74%; in test [3] it was 74% (inactive); in test [4], 97.8% (inactive); in test [5], 96.6% (inactive); in test [6] (setting [9]), 91.4%; in test [6] (setting [10]), 96.6%. Moreover, the Her2 level in test [2] was 98.5% (inactive). Moreover, the differential viability (reversal) in test [6] (H69AR cells + 2 uM doxorubicin) was 5.17% (inactive). Also, the inhibition in test [7] is -4.8% (inactive); in test [8], -1.29% (inactive).

As to `Cc1c(C(=O)NCc2ccccc2)oc2c1C(=O)CCC2`, the viability is 72% in test [1]; 72% (inactive) in test [3]; 75.2% (inactive) in test [4]; 99.2% (inactive) in test [5]; 83.6% in test [6] (setting [9]); 99.2% in test [6] (setting [10]). In addition, in test [2], the Her2 level is 93.5% (inactive). Further, the differential viability (reversal) in test [6] (H69AR cells + 2 uM doxorubicin) was 15.6% (inactive). Besides, the inhibition was -4.87% (inactive) in test [7] and 5.67% (inactive) in test [8].

For `CCCNC(=O)NC(C(=O)OC)C12CC3CC(CC(C3)C1)C2` (stereo not given), the viability in test [1] is 101%; in test [3] it was 101% (inactive); in test [4], 80.4% (inactive); in test [5] it was 102% (inactive); in test [6] (setting [9]), 91.6%; in test [6] (setting [10]), 102%. For the same molecule, the Her2 level in test [2] was 76.5% (inactive). The differential viability (reversal) in test [6] (H69AR cells + 2 uM doxorubicin) was 10.1% (inactive). Also, the results for the inhibition in test [7] and in test [8] were -5% (inactive) and -1.5% (inactive), respectively.

Turning to `C=CCn1c(N)c(C(=O)NCCC2=CCCCC2)sc1=S`, the viability in test [1] is 85.5%; in test [3], 85.5% (inactive); in test [4], 44.6% (inactive); in test [5] it was 83.2% (inactive); in test [6] (setting [9]), 76%; in test [6] (setting [10]), 83.2%. In addition, the Her2 level in test [2] is 92.5% (inactive). Besides, the differential viability (reversal) in test [6] (H69AR cells + 2 uM doxorubicin) is 7.14% (inactive). Also, the inhibition in test [7] is -6.49% (inactive); in test [8], -0.95% (inactive).

Turning to `O=C1COc2ccc(C(=O)NCc3ccco3)cc2N1`, the viability in test [1] was 95.5%; in test [3], 95.5% (inactive); in test [4] it was 105% (inactive); in test [5] it was 104% (inactive); in test [6] (setting [9]), 96.1%; in test [6] (setting [10]), 104%. Further, the Her2 level in test [2] is 86% (inactive). In addition, the differential viability (reversal) in test [6] (H69AR cells + 2 uM doxorubicin) is 7.71% (inactive). Besides, the inhibition was -2.11% (inactive) in test [7] and -7.26% (inactive) in test [8].

Regarding `Cc1cccc(NC(=O)CSc2nnc(-c3cc(C)n(-c4ccccc4)c3C)o2)c1C`, the viability in test [1] is 115%; in test [3], 115% (inactive); in test [4] it was 66.3% (inactive); in test [5], 76.2% (inactive); in test [6] (setting [9]), 80.2%; in test [6] (setting [10]), 76.2%. For the same molecule, the Her2 level in test [2] was 91% (inactive). Further, the differential viability (reversal) in test [6] (H69AR cells + 2 uM doxorubicin) is -3.98% (inactive). The inhibition is 0.26% (inactive) in test [7] and -6.03% (inactive) in test [8].

Turning to `Cc1c(C(=O)Nc2cnccn2)oc2ccccc12`, the viability in test [1] is 110%; in test [3] it was 110% (inactive); in test [4] it was 58.6% (inactive); in test [5], 37.4% (active); in test [6] (setting [9]) it was 72.7%; in test [6] (setting [10]), 37.4%. In addition, the Her2 level in test [2] was 72% (inactive). For the same molecule, the differential viability (reversal) in test [6] (H69AR cells + 2 uM doxorubicin) was -35.3% (inactive). Also, the results for the inhibition in test [7] and in test [8] were -5.6% (inactive) and 3.49% (inactive), respectively.

For the molecule `O=C1CSC(c2cccc(F)c2)N1c1ccccc1F` (stereo not given), the viability was 86% in test [1]; 86% (inactive) in test [3]; 98.8% (inactive) in test [4]; 97.5% (inactive) in test [5]; 88.2% in test [6] (setting [9]); 97.5% in test [6] (setting [10]). In test [2], the Her2 level was 102% (inactive). Further, the differential viability (reversal) in test [6] (H69AR cells + 2 uM doxorubicin) is 9.31% (inactive). In addition, the inhibition in test [7] is -4.87% (inactive); in test [8] it was 7.38% (inactive).

For `CCSc1ccccc1C(=O)Nc1cccc(OC)c1`, the viability in test [1] is 110%; in test [3], 110% (inactive); in test [4], 115% (inactive); in test [5], 98.4% (inactive); in test [6] (setting [9]) it was 86.6%; in test [6] (setting [10]), 98.4%. Further, the Her2 level in test [2] was 97% (inactive). Besides, the differential viability (reversal) in test [6] (H69AR cells + 2 uM doxorubicin) is 11.7% (inactive). In addition, the inhibition in test [7] is -8.49% (inactive); in test [8] it was -3.33% (inactive).

With `O=C(NCCN1CCOCC1)C1CC(=O)N(c2ccc(F)c(Cl)c2)C1` (stereo not given), the viability in test [1] is 124%; in test [3], 124% (inactive); in test [4], 100% (inactive); in test [5], 98.2% (inactive); in test [6] (setting [9]), 94.9%; in test [6] (setting [10]), 98.2%. In test [2], the Her2 level was 111% (inactive). For the same molecule, the differential viability (reversal) in test [6] (H69AR cells + 2 uM doxorubicin) is 3.27% (inactive). Further, the inhibition in test [7] is -1.18% (inactive); in test [8], -4.03% (inactive).

As for `O=C(CN1CCC(NC(=O)c2ccc(F)cc2)CC1)NCc1ccccc1F`, the viability was 96.5% in test [1]; 96.5% (inactive) in test [3]; 91.5% (inactive) in test [4]; 103% (inactive) in test [5]; 100% in test [6] (setting [9]); 103% in test [6] (setting [10]). In addition, the Her2 level in test [2] is 98.5% (inactive). In addition, the differential viability (reversal) in test [6] (H69AR cells + 2 uM doxorubicin) was 3.44% (inactive). For the same molecule, the inhibition is -5.6% (inactive) in test [7] and -0.63% (inactive) in test [8].
